For orientation: IC50 means the midpoint of a concentration-inhibition curve. Lower therefore signals greater potency.

“And” between values parts separate entries of the source, which are not always exact repeats. Equal values may be shown once. A value given as a limit tells only on which side of the number the result lay.

This is an account of results in paper PMC7126328 (Bioorganic & Medicinal Chemistry, 2013).

The subject of data set [1] is E. coli/pRAC-gfp. The data set can be described thus: microbe, parasite or virus in culture. The note with it: Escherichia coli, read-out: Inhibition/induction of the synthesis of the reporter protein GFP, E. coli/pRAC-gfp.
Data set [2] deals with E. coli/pRAC-gfp. The note with it: for Toxic and mutagenic effects on indicator cells E. coli/pRAC-gfp (in words): 150 μM; for The value of the fluorescence of GFP synthesized in biosensor cells, Biosensor E. coli/pRAC-gfp: 150 μM compound in culture medium, 1.5 h.
Data set [3] relates to E. coli/pET36b-gfp. Put plainly: microbe, parasite or virus in culture. As to conditions: Escherichia coli, read-out: Inhibition/induction of the synthesis of the reporter protein GFP, E. coli/pET36b-gfp.
Data set [4] concerns E. coli/pET36b-gfp. As to conditions: for Toxic and mutagenic effects on indicator cells E. coli/pET36b-gfp (in words): 150 μM; for The value of the fluorescence of GFP synthesized in biosensor cells, Biosensor E. coli/pET36b-gfp: 150 μM compound in culture medium, IPTG 1 mM.
A short description of data set [5]: MTT cell viability assay, U-937. Type of data set: cell-based. As to conditions: human, U-937 cells (monocytes). In short, it runs like this: (§1)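 Test compound, dissolved in DMSO, was added and cells were cultured for 72 h (37 °C, 5% CO2), three wells per concentration, with untreated cells as control. Then 1% MTT was added for 4 h, DMSO added and mixed 15 min, and OD read at 570 nm.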
For orientation: Tetrazolium dyes change colour on reduction, which living cells bring about.

Data set [6] can be described thus: MTT cell viability assay, MT-4. Type of data set: cell-based. The note with it: human, MT-4 cells. The method in brief: as §1
Data set [7] relates to MDCK cells. The note with it: 48 h, MTT.

As to `CCN(CC)CC/N=C1\C[C@H]2CC[C@]1(C)C2(C)C` [Compound 2, (E)-N^1,N^1-Diethyl-N^2-((1R,4R)-1,7,7-trimethylbicyclo[2.2.1]heptan-2-ylidene)ethane-1,2-diamine], the inhibition at 150 µM in data set [1] was less than 20%. Also, in data set [2], the “Toxic and mutagenic effects on indicator cells E. coli/pRAC-gfp (in words)” value is “neither toxic nor mutagenic effects”; the “The value of the fluorescence of GFP synthesized in biosensor cells, Biosensor E. coli/pRAC-gfp” value (“The value … Biosensor E. coli/pRAC-gfp” for short) worked out at 171.4 ± 14.5 conventional units. Besides, the inhibition at 150 µM in data set [3] is less than 20%. Besides, in data set [4], the “Toxic and mutagenic effects on indicator cells E. coli/pET36b-gfp (in words)” value was “neither toxic nor mutagenic effects”; the “The value of the fluorescence of GFP synthesized in biosensor cells, Biosensor E. coli/pET36b-gfp” value (shortened to “The value … Biosensor E. coli/pET36b-gfp”) amounted to 512.7 ± 32.4 conventional units.
In the case of `CC[N+](CC)(CCCCC[N+](CC)(CC)CC/N=C1\C[C@H]2CC[C@]1(C)C2(C)C)CC/N=C1\C[C@H]2CC[C@]1(C)C2(C)C` [Compound 3a, N^1,N^1,N^5,N^5-Tetraethyl-N^1,N^5-bis(2-((E)-((1R,4R)-1,7,7-trimethylbicyclo[2.2.1]heptan-2-ylidene)amino)ethyl)pentane-1,5-diaminium bromide], the concentration for half-maximal inhibition (IC50) at 72 h is 95.8 ± 5.6 µM in data set [5] and 57.5 ± 3.8 µM in data set [6]. Besides, the inhibition at 150 µM in data set [1] and in data set [3] was less than 20% each time. Besides, the “Toxic and mutagenic effects on indicator cells E. coli/pRAC-gfp (in words)” value in data set [2] is “neither toxic nor mutagenic effects”. Besides, the “The value … Biosensor E. coli/pRAC-gfp” value in data set [2] is listed as 168.9 ± 13.5 conventional units. Besides, in data set [4], the “Toxic and mutagenic effects on indicator cells E. coli/pET36b-gfp (in words)” value is “neither toxic nor mutagenic effects”. The “The value … Biosensor E. coli/pET36b-gfp” value in data set [4] is 546.9 ± 65.6 conventional units.
Consider `CC[N+](CC)(CCCCCC[N+](CC)(CC)CC/N=C1\C[C@H]2CC[C@]1(C)C2(C)C)CC/N=C1\C[C@H]2CC[C@]1(C)C2(C)C` [Compound 3b, N^1,N^1,N^6,N^6-Tetraethyl-N^1,N^6-bis(2-((E)-((1R,4R)-1,7,7-trimethylbicyclo[2.2.1]heptan-2-ylidene)amino)ethyl)hexane-1,6-diaminium bromide], for which the inhibition at 150 µM in data set [1] is less than 20%. In data set [7], the “CTD50, cytotoxic concentration; the concentration leading to 50% death of cells” value is 1712 µM and 1712.3 ± 169.8 µM. In data set [6], the IC50 at 72 h stood at 48.3 ± 3.2 µM. In data set [2], the “Toxic and mutagenic effects on indicator cells E. coli/pRAC-gfp (in words)” value is on record as “neither toxic nor mutagenic effects”; the “The value … Biosensor E. coli/pRAC-gfp” value came to 186.2 ± 22.9 conventional units. For the same molecule, the inhibition at 150 µM in data set [3] is less than 20%. Moreover, in data set [4], the “Toxic and mutagenic effects on indicator cells E. coli/pET36b-gfp (in words)” value is reported as “neither toxic nor mutagenic effects”; the “The value … Biosensor E. coli/pET36b-gfp” value was 495.5 ± 15.2 conventional units.
As to `CC[N+](CC)(CCCCCCCC[N+](CC)(CC)CC/N=C1\C[C@H]2CC[C@]1(C)C2(C)C)CC/N=C1\C[C@H]2CC[C@]1(C)C2(C)C` [Compound 3c, N^1,N^1,N^8,N^8-Tetraethyl-N^1,N^8-bis(2-((E)-((1R,4R)-1,7,7-trimethylbicyclo[2.2.1]heptan-2-ylideneamino)ethyl)octane-1,8-diaminium bromide], the concentration for half-maximal inhibition (IC50) at 72 h amounted to 67.2 ± 5.9 µM in data set [5] and 69.8 ± 2.7 µM in data set [6].
Consider `CC[N+](CC)(CCCCCCCC[N+](CC)(CC)CC/N=C1\C[C@H]2CC[C@]1(C)C2(C)C)CC/N=C1\C[C@H]2CC[C@]1(C)C2(C)C` [Compound 3c], for which, in data set [7], the “CTD50, cytotoxic concentration; the concentration leading to 50% death of cells” value was determined as 552.5 ± 49.1 µM. Further, in data set [2], the “Toxic and mutagenic effects on indicator cells E. coli/pRAC-gfp (in words)” value is reported as “highly toxic”; the “The value … Biosensor E. coli/pRAC-gfp” value is reported as 81.7 ± 3.6 conventional units. For the same molecule, in data set [4], the “Toxic and mutagenic effects on indicator cells E. coli/pET36b-gfp (in words)” value was “highly toxic”; the “The value … Biosensor E. coli/pET36b-gfp” value is 165.5 ± 8.1 conventional units.
The molecule `CC[N+](CC)(CCCCCCCCC[N+](CC)(CC)CC/N=C1\C[C@H]2CC[C@]1(C)C2(C)C)CC/N=C1\C[C@H]2CC[C@]1(C)C2(C)C` [Compound 3d, N^1,N^1,N^9,N^9-Tetraethyl-N^1,N^9-bis(2-((E)-((1R,4R)-1,7,7-trimethylbicyclo[2.2.1]heptan-2-ylidene)amino)ethyl)nonane-1,9-diaminium bromide] displayed an IC50 at 72 h in data set [5] of 58.6 ± 3.4 µM. This molecule also showed an IC50 at 72 h in data set [6] of 66 ± 5.3 µM. Besides, in data set [2], the “Toxic and mutagenic effects on indicator cells E. coli/pRAC-gfp (in words)” value is recorded as “highly toxic”; the “The value … Biosensor E. coli/pRAC-gfp” value is 95.9 ± 4.3 conventional units. In data set [4], the “Toxic and mutagenic effects on indicator cells E. coli/pET36b-gfp (in words)” value is given as “highly toxic”; the “The value … Biosensor E. coli/pET36b-gfp” value was determined as 172.3 ± 6.2 conventional units.
Consider `CC[N+](CC)(CCCCCCCCCC[N+](CC)(CC)CC/N=C1\C[C@H]2CC[C@]1(C)C2(C)C)CC/N=C1\C[C@H]2CC[C@]1(C)C2(C)C` [Compound 3e, N^1,N^1,N^10,N^10-Tetraethyl-N^1,N^10-bis(2-((E)-((1R,4R)-1,7,7-trimethylbicyclo[2.2.1]heptan-2-ylidene)amino)ethyl)decane-1,10-diaminium bromide], for which, in data set [5], the 50% inhibitory concentration (IC50) at 72 h was found to be 53.6 ± 2.2 µM. Also, half-maximal inhibition in data set [6] (IC50 at 72 h) was put at 66.1 ± 4.4 µM. Moreover, in data set [2], the “Toxic and mutagenic effects on indicator cells E. coli/pRAC-gfp (in words)” value is “highly toxic”; the “The value … Biosensor E. coli/pRAC-gfp” value worked out at 56.9 ± 3.1 conventional units. In data set [4], the “Toxic and mutagenic effects on indicator cells E. coli/pET36b-gfp (in words)” value was “highly toxic”; the “The value … Biosensor E. coli/pET36b-gfp” value is 110.7 ± 7.2 conventional units.
The molecule `CC[N+](CC)(CCCCCCCCCCCC[N+](CC)(CC)CC/N=C1\C[C@H]2CC[C@]1(C)C2(C)C)CC/N=C1\C[C@H]2CC[C@]1(C)C2(C)C` [Compound 3f, N^1,N^1,N^12,N^12-Tetraethyl-N^1,N^12-bis(2-((E)-((1R,4R)-1,7,7-trimethylbicyclo[2.2.1]heptan-2-ylidene)amino)ethyl)dodecane-1,12-diaminium bromide] registered an IC50 at 72 h in data set [5] of 15.9 ± 1.1 µM. Further, in data set [6], the IC50 at 72 h is 40.4 ± 3.9 µM. In addition, in data set [2], the “Toxic and mutagenic effects on indicator cells E. coli/pRAC-gfp (in words)” value is reported as “highly toxic”; the “The value … Biosensor E. coli/pRAC-gfp” value is 49.3 ± 2.1 conventional units. For the same molecule, in data set [4], the “Toxic and mutagenic effects on indicator cells E. coli/pET36b-gfp (in words)” value was “highly toxic”; the “The value … Biosensor E. coli/pET36b-gfp” value was found to be 51.3 ± 4.6 conventional units.
In data set [5], `CC[N+](CC)(CC/N=C1\C[C@H]2CC[C@]1(C)C2(C)C)Cc1ccc(C[N+](CC)(CC)CC/N=C2\C[C@H]3CC[C@]2(C)C3(C)C)cc1` [Compound 3g, (R,R,E)-N,N′-(1,4-Phenylenebis(methylene))bis(N,N-diethyl-2-((E)-((1R,4R)-1,7,7-trimethylbicyclo[2.2.1]heptan-2-ylidene)amino)ethanaminium) bromide] showed an IC50 at 72 h of 54.9 ± 2.6 µM. The inhibition at 150 µM in data set [1] was less than 20%. In addition, the concentration for half-maximal inhibition (IC50) at 72 h in data set [6] turned out to be 40.5 ± 3 µM. Moreover, in data set [2], the “Toxic and mutagenic effects on indicator cells E. coli/pRAC-gfp (in words)” value is “neither toxic nor mutagenic effects”; the “The value … Biosensor E. coli/pRAC-gfp” value turned out to be 170.87 ± 8.9 conventional units. The inhibition at 150 µM in data set [3] was less than 20%. Moreover, in data set [4], the “Toxic and mutagenic effects on indicator cells E. coli/pET36b-gfp (in words)” value is listed as “neither toxic nor mutagenic effects”; the “The value … Biosensor E. coli/pET36b-gfp” value was 466.46 ± 4.1 conventional units.
`CC[N+](C)(CC)CC/N=C1\C[C@H]2CC[C@]1(C)C2(C)C` [Compound 4a, N,N-Diethyl-N-methyl-2-((E)-((1R,4R)-1,7,7-trimethylbicyclo[2.2.1]heptan-2-ylidene)amino)ethanaminium iodide]: the IC50 at 72 h in data set [5] was 58.6 ± 4.6 µM; in data set [6], more than 100 µM. Besides, the inhibition at 150 µM in data set [1] and in data set [3] was less than 20% throughout. In addition, the “The value … Biosensor E. coli/pRAC-gfp” value in data set [2] is 189.21 ± 17.7 conventional units. Besides, the “The value … Biosensor E. coli/pET36b-gfp” value in data set [4] turned out to be 535.72 ± 307 conventional units.
`CC[N+](CC)(CC)CC/N=C1\C[C@H]2CC[C@]1(C)C2(C)C` [Compound 4b, N,N,N-Triethyl-2-((E)-((1R,4R)-1,7,7-trimethylbicyclo[2.2.1]heptan-2-ylidene)amino)ethanaminium bromide] came in with a half-inhibitory concentration (IC50) at 72 h in data set [5] of more than 100 µM. The inhibition at 150 µM in data set [1] is less than 20%. For the same molecule, the IC50 at 72 h in data set [6] is more than 100 µM. Besides, in data set [2], the “Toxic and mutagenic effects on indicator cells E. coli/pRAC-gfp (in words)” value was “neither toxic nor mutagenic effects”; the “The value … Biosensor E. coli/pRAC-gfp” value is 176.9 ± 16.9 conventional units. In addition, the inhibition at 150 µM in data set [3] is less than 20%. In addition, in data set [4], the “Toxic and mutagenic effects on indicator cells E. coli/pET36b-gfp (in words)” value is listed as “neither toxic nor mutagenic effects”; the “The value … Biosensor E. coli/pET36b-gfp” value is 547.9 ± 40.8 conventional units.
